The values that follow come from ChEMBL document CHEMBL3994609, “Model-Based Discovery of Synthetic Agonists for the Zn2+-Sensing G-Protein-Coupled Receptor 39 (GPR39) Reveals Novel Biological Functions” (J Med Chem, 2017).

The source made the active and inactive calls. The calls are words filed in the database; no cut-off is given here.

Series [1] concerns the target T1, G-protein coupled receptor 39 (Homo sapiens, UniProt O43194).
T1 sequence (O43194 whole entry): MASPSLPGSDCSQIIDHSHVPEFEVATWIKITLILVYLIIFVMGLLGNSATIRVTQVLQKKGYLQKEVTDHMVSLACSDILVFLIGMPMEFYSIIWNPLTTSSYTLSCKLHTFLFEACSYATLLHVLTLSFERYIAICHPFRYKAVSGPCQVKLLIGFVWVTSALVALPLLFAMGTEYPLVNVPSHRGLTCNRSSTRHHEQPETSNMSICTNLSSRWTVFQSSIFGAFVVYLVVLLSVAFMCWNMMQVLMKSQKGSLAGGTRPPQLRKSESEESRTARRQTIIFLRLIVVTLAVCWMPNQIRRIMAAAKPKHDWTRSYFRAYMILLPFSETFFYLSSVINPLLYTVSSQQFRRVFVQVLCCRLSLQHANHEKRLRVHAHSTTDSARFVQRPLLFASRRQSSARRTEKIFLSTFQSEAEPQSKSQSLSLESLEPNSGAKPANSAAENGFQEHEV
Nature of the series: Agonist activity at human GPR39 expressed in HEK293 cells co-expressing Galphaq assessed as myo-[2-3H]inositol phosphate accumulation in presence of 10 uM Zn2+ measured after 75 mins by scintillation proximity assay. Format: functional, cell-based. A general note: Scintillation proximity formats need no separation of bound from free tracer.

Series [2] deals with T2, G-protein coupled receptor 39 (Mus musculus, UniProt Q5U431).
T2 sequence (Q5U431 whole entry): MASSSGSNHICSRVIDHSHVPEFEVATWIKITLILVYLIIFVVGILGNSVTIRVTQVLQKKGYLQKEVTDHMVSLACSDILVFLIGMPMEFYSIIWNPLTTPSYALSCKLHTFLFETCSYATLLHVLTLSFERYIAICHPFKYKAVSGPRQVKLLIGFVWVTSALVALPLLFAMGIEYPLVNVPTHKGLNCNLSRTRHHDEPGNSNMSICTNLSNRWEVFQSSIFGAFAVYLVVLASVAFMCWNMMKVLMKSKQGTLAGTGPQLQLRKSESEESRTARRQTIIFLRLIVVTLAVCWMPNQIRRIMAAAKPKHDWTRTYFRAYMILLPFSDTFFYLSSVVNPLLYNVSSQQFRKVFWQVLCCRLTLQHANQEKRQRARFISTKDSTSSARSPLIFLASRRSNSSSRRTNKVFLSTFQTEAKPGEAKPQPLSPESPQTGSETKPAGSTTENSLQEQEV
Description: Agonist activity at mouse GPR39 expressed in HEK293 cells co-expressing Galphaq assessed as myo-[2-3H]inositol phosphate accumulation in presence of 10 uM Zn2+ measured after 75 mins by scintillation proximity assay. Format: functional, cell-based.

Series [3] has as its target Motilin receptor (Homo sapiens) (UniProt O43193). Description: Agonist activity at human motilin receptor (412 residues) assessed as myo-[2-3H]inositol phosphate accumulation in presence of 10 uM Zn2+ measured after 75 mins by scintillation proximity assay. Format: functional.
The target of series [4] is Growth hormone secretagogue receptor type 1 (Homo sapiens) (UniProt Q92847). Nature of the series: Agonist activity at human ghrelin receptor ([…]) assessed as myo-[2-3H]inositol phosphate accumulation in presence of 10 uM Zn2+ measured after 75 mins by scintillation proximity assay. Format: functional.
Sequence of Growth hormone secretagogue receptor type 1 (Homo sapiens) (Q92847 whole entry): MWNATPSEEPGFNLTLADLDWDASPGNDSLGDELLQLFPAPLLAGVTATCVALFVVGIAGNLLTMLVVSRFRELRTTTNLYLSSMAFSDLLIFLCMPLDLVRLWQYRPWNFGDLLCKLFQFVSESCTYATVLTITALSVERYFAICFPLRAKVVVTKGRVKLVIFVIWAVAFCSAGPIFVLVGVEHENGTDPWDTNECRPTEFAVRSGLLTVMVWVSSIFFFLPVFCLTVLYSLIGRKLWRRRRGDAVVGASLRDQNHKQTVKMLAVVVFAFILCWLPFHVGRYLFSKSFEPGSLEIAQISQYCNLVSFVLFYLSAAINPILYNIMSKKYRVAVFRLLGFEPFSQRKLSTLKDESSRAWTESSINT
For series [5], the target named is T3, G-protein coupled receptor 39 (Homo sapiens) (UniProt O43194).
T3 sequence (whole entry): T1 sequence (O43194 whole entry)
Description: Agonist activity at GPR39 (unknown origin) expressed in COS7 cells co-expressing Galphas assessed as increase in intracellular cAMP level measured after 30 mins by chemiluminescence assay. Format: functional, cell-based. A general note: Cyclic AMP is a second messenger, typically raised through Gs and lowered through Gi signalling.

Series [6] addresses Motilin receptor (Homo sapiens) (UniProt O43193). Nature of the series: Agonist activity at human motilin receptor (412 residues) assessed as myo-[2-3H]inositol phosphate accumulation measured after 75 mins by scintillation proximity assay. Format: functional.
Series [7] concerns the target C-C chemokine receptor type 5 (Macaca mulatta) (UniProt P61813). Nature of the series: Agonist activity at full length monkey CCR5 assessed as myo-[2-3H]inositol phosphate accumulation in presence of 10 uM Zn2+ measured after 75 mins by scintillation proximity assay. Format: functional.
The nature of series [8]: Apparent permeability from apical to basolateral side in human Caco2 cells by LC-MS/MS analysis. Format: ADME, cell-based. The note with it: Caco-2. (Passage across Caco-2 layers is used to estimate intestinal permeability.)
Series [9] deals with Neuromedin-U receptor 2 (Homo sapiens) (UniProt Q9GZQ4). Description: Agonist activity at human NMU2 receptor assessed as myo-[2-3H]inositol phosphate accumulation in presence of 10 uM Zn2+ measured after 75 mins by scintillation proximity assay. Format: functional.
Sequence of Neuromedin-U receptor 2 (Homo sapiens) (Q9GZQ4 whole entry): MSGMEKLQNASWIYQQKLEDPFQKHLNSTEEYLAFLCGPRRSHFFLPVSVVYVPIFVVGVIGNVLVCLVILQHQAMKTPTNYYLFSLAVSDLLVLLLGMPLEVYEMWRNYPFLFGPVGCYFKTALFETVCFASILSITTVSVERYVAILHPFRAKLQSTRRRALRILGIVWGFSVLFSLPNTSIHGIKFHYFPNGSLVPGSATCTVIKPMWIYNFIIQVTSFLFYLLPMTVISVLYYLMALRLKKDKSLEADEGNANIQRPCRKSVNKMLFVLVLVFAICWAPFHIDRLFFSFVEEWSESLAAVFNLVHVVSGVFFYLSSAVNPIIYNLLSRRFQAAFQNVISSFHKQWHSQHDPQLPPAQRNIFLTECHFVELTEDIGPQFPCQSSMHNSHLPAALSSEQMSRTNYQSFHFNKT
The subject of a further series is Plasma. Nature of the series: Drug uptake in mouse plasma at 30 to 60 mg/kg, po administered via gavage measured after 30 to 240 mins by LC-MS/MS analysis. Format: ADME, organism-based. The note with it: in vivo. The procedure, abridged: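 Mice dosed orally at 30 mg/kg and 60 mg/kg; plasma compound concentration followed from 30 to 240 min.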
For the next series, the system named is Pancreatic islet. Nature of the series: Induction of glucose-stimulated insulin release in mouse pancreatic islets at 1 uM pretreated for 24 hrs followed by glucose addition measured after 30 mins. Format: functional, cell-based. An outline of the steps: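 Islets isolated from GPR39-deficient mice and wild-type littermates on five independent days, 2 to 3 mice per day; insulin secretion measured with vehicle or 1 μM compound.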

Series [10] deals with T1, G-protein coupled receptor 39. Nature of the series: Agonist activity at human GPR39 expressed in HEK293 cells co-expressing Galphaq assessed as myo-[2-3H]inositol phosphate accumulation measured after 75 mins by scintillation proximity assay. Format: functional, cell-based.

Sequence of Motilin receptor (Homo sapiens) (O43193 whole entry): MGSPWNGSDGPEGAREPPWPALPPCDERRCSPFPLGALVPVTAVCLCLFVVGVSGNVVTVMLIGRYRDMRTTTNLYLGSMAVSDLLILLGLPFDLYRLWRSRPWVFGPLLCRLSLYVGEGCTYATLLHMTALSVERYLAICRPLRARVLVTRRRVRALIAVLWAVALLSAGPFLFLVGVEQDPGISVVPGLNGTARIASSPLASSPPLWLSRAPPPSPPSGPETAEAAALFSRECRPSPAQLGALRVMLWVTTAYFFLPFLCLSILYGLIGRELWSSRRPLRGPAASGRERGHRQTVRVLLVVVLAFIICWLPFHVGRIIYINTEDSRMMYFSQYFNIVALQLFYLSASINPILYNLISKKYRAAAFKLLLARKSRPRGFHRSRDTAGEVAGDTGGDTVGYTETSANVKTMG

As to `Cc1nn(-c2ncnc3nc[nH]c23)c2c1C(c1ccc(F)cc1Cl)CC(=O)N2` (configuration not stated), the values for the EC50 in [1], in series [2] and in series [10] were 9 nM, 5 nM and 280 nM, respectively. In addition, the outcome in [3], in series [4], in series [5], in series [6], in [7] and in series [9] was inactive. The result in the series on Pancreatic islet was inactive. Further, in [8], the apical-to-basolateral permeability (Papp A→B) (in general, the apparent permeability from the apical to the basolateral side of a cell layer) was 25 ×10⁻⁶ cm/s. The Drug uptake result with Plasma is “Active”.
